Measurements published in article PMC2659760 (The Journal of organic chemistry, 2009).
“Also recorded” adds a separate entry of the source. Like-named read-outs stand apart in the source and are kept apart here.

Tests used:
[1] = target: T1, bovine plasma amine oxidase (BPAO) (Bos taurus, UniProt Q29437); assay: Substrate activity with BPAO; type: biochemical; conditions: kcat/Km relative to BA = 1
T1 sequence (Q29437 17-762): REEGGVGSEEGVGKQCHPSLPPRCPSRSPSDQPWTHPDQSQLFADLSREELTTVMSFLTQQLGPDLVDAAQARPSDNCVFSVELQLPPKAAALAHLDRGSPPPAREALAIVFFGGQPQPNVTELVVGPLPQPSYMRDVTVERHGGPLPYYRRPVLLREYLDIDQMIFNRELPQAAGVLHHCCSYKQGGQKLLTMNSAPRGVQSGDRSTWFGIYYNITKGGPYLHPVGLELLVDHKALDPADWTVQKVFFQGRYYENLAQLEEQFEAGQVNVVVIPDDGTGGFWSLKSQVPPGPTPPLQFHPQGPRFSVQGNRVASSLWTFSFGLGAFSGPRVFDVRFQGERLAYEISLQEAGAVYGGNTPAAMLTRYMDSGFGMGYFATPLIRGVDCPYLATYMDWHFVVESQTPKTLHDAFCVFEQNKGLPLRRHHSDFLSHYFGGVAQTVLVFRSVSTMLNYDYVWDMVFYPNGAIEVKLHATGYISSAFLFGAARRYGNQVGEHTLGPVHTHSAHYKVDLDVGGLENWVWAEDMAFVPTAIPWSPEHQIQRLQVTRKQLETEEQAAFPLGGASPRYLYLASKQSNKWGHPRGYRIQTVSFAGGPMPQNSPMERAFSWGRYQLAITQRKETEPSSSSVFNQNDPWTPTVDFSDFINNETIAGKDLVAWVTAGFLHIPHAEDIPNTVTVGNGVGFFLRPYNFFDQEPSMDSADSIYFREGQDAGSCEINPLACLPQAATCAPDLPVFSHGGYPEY

[2] = target: T2, BPAO (Bos taurus, UniProt Q29437); assay: Inhibition of BPAO evaluated with the new fluorometric assay; type: biochemical, bovine
T2 sequence (Q29437 17-762): T1 sequence (Q29437 17-762)
In short: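 BPAO (50 nM) in 0.1 M pH 7.2 phosphate buffer, held 5 min at 2 °C, then given test inhibitor (final 1–10 µM; repeat at 30 °C with 0.125–2 µM). Aliquots taken over time and assayed at 30 °C: 10 µM fluorogenic amine substrate, emission 453 nm (λex 350 nm), 30 s. Residual activity relative to an inhibitor-free control; t1/2 per concentration fed Kitz–Wilson plot.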

[3] = target: T2, BPAO; conditions: ref 8d, cited from earlier work
[4] = tested on: rat liver monoamine oxidase (MAO-B); assay: Selectivity: initial oxidation velocity with rat liver MAO-B; type: biochemical; conditions: for V0: 30 °C, 250 nm, rat liver mitochondria
In short: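 MAO-B source: isolated rat liver mitochondria, protein by biuret (BSA standard). Thawed suspension in mannitol/sucrose/MOPS pH 7.4 diluted with 0.1 M pH 7.2 phosphate containing 0.25% Triton X-100, warmed to 30 °C. Aliquot added to 20 µM test amine (0.1 M phosphate) or 5 mM benzylamine (50 mM phosphate). A250 followed 30 s at 30 °C; rates via extinction coefficients.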

[5] = target: T3, Pichia pastoris lysyl oxidase (PPLO) (Komagataella pastoris, UniProt Q96X16); assay: Selectivity: initial oxidation velocity with PPLO; type: biochemical; conditions: for V0: 30 °C, 250 nm
T3 sequence (Q96X16 19-787): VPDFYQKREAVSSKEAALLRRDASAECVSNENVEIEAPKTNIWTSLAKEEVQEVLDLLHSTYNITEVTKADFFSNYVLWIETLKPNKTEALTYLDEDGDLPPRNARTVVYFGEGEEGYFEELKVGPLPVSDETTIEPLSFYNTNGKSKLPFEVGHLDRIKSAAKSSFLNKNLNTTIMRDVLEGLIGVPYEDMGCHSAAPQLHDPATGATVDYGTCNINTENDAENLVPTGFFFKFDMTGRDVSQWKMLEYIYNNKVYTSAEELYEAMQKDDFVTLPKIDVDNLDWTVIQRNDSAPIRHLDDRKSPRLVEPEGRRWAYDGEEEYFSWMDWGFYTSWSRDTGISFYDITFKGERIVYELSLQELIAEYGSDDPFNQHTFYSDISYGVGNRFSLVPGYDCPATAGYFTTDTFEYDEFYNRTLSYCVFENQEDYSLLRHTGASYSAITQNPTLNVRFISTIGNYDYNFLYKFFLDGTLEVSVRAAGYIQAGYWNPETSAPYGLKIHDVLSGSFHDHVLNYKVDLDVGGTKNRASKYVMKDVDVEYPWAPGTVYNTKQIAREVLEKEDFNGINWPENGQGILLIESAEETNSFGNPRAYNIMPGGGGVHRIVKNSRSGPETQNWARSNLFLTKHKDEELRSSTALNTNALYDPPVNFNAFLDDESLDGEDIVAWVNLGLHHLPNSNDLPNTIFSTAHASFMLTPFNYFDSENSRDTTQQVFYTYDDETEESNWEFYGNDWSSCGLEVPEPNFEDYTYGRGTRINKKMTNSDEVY
In short: (§1)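 Purified enzyme was diluted into 20 µM fluorogenic amine substrate in 0.1 M pH 7.2 phosphate buffer, or into 5 mM benzylamine in 50 mM pH 7.2 phosphate buffer, at 30 °C. Absorbance at 250 nm was followed for 30 s. Slopes were converted to nM s−1 using extinction coefficients of the aldehyde products at 250 nm.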

[6] = target: T2, BPAO; assay: Selectivity: initial oxidation velocity with BPAO; type: biochemical, bovine; conditions: for V0: 30 °C, 250 nm
In short: as §1

[7] = target: Arthrobacter globiformis amine oxidase (AGAO) (Arthrobacter globiformis, UniProt P46881); assay: Selectivity: initial oxidation velocity with AGAO; type: biochemical; conditions: for V0: 30 °C, 250 nm
In short: as §1

[8] = target: T4, porcine kidney diamine oxidase (pkDAO) (Sus scrofa, UniProt Q9TRC7); assay: Selectivity: initial oxidation velocity with pkDAO; type: biochemical; conditions: for V0: 37 °C, 250 nm
T4 sequence (Q9TRC7 25-755): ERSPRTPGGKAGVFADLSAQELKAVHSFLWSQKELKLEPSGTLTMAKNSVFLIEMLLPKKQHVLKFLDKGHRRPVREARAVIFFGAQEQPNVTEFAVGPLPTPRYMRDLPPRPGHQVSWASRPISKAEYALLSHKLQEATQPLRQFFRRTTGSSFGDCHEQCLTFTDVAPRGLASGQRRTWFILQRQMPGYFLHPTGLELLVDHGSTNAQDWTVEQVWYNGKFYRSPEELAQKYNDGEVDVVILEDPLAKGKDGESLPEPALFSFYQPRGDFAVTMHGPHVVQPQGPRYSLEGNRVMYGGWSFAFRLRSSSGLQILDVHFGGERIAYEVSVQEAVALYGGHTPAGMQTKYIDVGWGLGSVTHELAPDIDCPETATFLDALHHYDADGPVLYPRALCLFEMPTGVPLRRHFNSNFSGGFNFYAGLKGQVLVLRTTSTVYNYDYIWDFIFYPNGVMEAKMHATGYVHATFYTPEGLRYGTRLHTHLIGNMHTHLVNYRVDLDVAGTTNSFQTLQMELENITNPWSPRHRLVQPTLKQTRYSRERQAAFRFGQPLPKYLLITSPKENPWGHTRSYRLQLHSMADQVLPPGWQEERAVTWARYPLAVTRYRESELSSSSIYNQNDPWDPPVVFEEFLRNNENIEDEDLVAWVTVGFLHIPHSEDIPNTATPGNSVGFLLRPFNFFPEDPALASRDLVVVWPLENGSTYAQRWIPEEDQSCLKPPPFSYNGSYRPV
In short: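 Porcine kidney DAO (from 10 mg/mL stock) in 0.1 M pH 7.2 phosphate buffer, equilibrated at 37 °C. Test amine (final 20 µM) or p-xylylenediamine (final 1.5 mM) was added. Absorbance at 250 nm was read for 30 s at 37 °C. Rates were computed using a literature extinction coefficient for p-(aminomethyl)benzaldehyde.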

[9] = Solubility; type: physicochemical
[10] = 12 20 µM in 0.1 M pH 7.2 phosphate buffer
[11] = BA 5 mM in 50 mM pH 7.2 phosphate buffer

CN(C)CCOc1ccc2cc(CN)ccc2c1.Cl.Cl [compound 11, (2-(6-(Aminomethyl)naphthalen-2-yloxy)ethyl)dimethylamine dihydrochloride]
relative activity ([1]; fluorescence spectrophotometry): 3.1×10^3

C=C=CCN [compound 29, 1-Amino-2,3-butadiene]
slope of the Kitz and Wilson plot ([2]; inactivation at 2 °C, BPAO 50 nM): 10.8 | IC50 ([2]; read-out: 5 min IC50, 30 °C): 250 nM | IC50 ([2]; read-out: 10 min IC50, 30 °C): 125 nM | slope of the Kitz and Wilson plot ([3]; BA assay, 2 °C): 10.2 | IC50 ([3]; read-out: 5 min IC50, BA assay with 1 µM BPAO, previous estimation): 1250 nM

C[N+](C)(C)CCOc1ccc2cc(CN)ccc2c1.Cl.[Cl-] [compound 12, (2-(6-(Aminomethyl)naphthalen-2-yloxy)ethyl)trimethylammonium chloride hydrochloride]
substrate activity with MAO-B (in words) [4]: no significant substrate activity | V0 [4, 10]: 0.6 nM/s | substrate activity with MAO-B (in words) ([4]; listed as ANETA): not a substrate | V0 [5, 10]: 24.8 nM/s | substrate activity with PPLO (in words) ([5]; compared with BPAO): comparable rate | relative activity ([1]; fluorescence spectrophotometry): 5.4×10^3 | substrate activity with BPAO (in words) [6]: metabolized quickly | V0 [6, 10]: 62.3 nM/s | substrate activity with BPAO (in words) ([6]; listed as ANETA): good substrate | substrate activity with AGAO (in words) [7]: no significant substrate activity | V0 [7, 10]: 1.3 nM/s | substrate activity with pkDAO (in words) [8]: no significant substrate activity | V0 [8, 10]: 1.0 nM/s | substrate activity with pkDAO (in words) ([8]; listed as ANETA): not a substrate

CNCCOc1ccc2cc(CN)ccc2c1.Cl.Cl [compound 10, (2-(6-(Aminomethyl)naphthalen-2-yloxy)ethyl)methylamine dihydrochloride]
relative activity ([1]; fluorescence spectrophotometry): 1.5×10^3

NCc1ccccc1 [BA, benzylamine, reference compound]
V0 [4, 11]: 103.1 nM/s | V0 [5, 11]: 67.2 nM/s | relative activity ([1]; UV-vis spectrophotometry): 1 | V0 [6, 11]: 82.8 nM/s | V0 [7, 11]: 54.7 nM/s

Cl.Cl.NCCOc1ccc2cc(CN)ccc2c1 [compound 9, 2-(6-(Aminomethyl)naphthalen-2-yloxy)ethylamine dihydrochloride]
relative activity ([1]; fluorescence spectrophotometry): 2.9×10^2

NCc1ccc(CN)cc1 [PXDA, p-xylylenediamine, reference compound]
V0 ([8]; PXDA 1.5 mM in 0.1 M pH 7.2 phosphate buffer): 51.8 nM/s

COc1ccc2cc(CN)ccc2c1.Cl [compound 1, 6-Methoxy-2-naphthalenemethaneamine hydrochloride]
solubility (in words) [9]: poor solubility; also recorded: poorly soluble | relative activity ([1]; UV-vis spectrophotometry): 2.2 | relative activity ([1]; fluorescence spectrophotometry): 2.2
